Reference: publication PMC6431292 (Journal of molecular biology, 2018)
Where a chain is given by its changes, count along the chain named.

Columns and labels:
Format in all cases: binding
[1] = molecular target: T1, BLVRB (biliverdin reductase B) (Homo sapiens, UniProt P30043); assay: NMR titration
T1 sequence (P30043 1-206): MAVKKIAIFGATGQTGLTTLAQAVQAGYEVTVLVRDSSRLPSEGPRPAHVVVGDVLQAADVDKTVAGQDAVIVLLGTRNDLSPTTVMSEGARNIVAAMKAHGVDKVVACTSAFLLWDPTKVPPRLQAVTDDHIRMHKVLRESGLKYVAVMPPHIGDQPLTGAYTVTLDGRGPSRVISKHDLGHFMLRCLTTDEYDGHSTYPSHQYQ

[2] = molecular target: T1, BLVRB (biliverdin reductase B); assay: isothermal titration calorimetry
[3] = molecular target: T2, BLVRB (biliverdin reductase B) (Homo sapiens, UniProt P30043, R78A); assay: isothermal titration calorimetry
T2 sequence (P30043 1-206 R78A): T1 sequence (P30043 1-206) with R78A
In short: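 Human BLVRB (R78A mutant) expressed in E. coli BL21/DE3 with a cleavable N-terminal His-tag, Ni-purified under denaturing conditions, refolded by dialysis, tag removed, then gel-filtered. ITC used 100 μM enzyme in the cell, titrated with reduced or oxidized coenzyme (freshly prepared) at 1 mM. Buffer was 50 mM Bis–Tris pH 6.5, 50 mM NaCl, 1 mM DTT, at 20 °C. Runs were done in duplicate.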

With Cc1cc2nc3c(=O)[nH]c(=O)nc-3n(C[C@H](O)[C@H](O)[C@H](O)COP(=O)(O)OP(=O)(O)OC[C@H]3O[C@@H](n4cnc5c(N)ncnc54)[C@H](O)[C@@H]3O)c2cc1C [FAD] as the molecule, how does the Kd [1] read?
The Kd was 590 ± 80 µM.

With NC(=O)C1=CN([C@@H]2O[C@H](COP(=O)(O)OP(=O)(O)OC[C@H]3O[C@@H](n4cnc5c(N)ncnc54)[C@H](OP(=O)(O)O)[C@@H]3O)[C@@H](O)[C@H]2O)C=CC1 [NADPH] as the molecule, how does the Kd [2] read?
Its Kd is 0.3 ± 0.2 µM.

What does the source list for NC(=O)c1ccc[n+]([C@@H]2O[C@H](COP(=O)(O)OP(=O)(O)OC[C@H]3O[C@@H](n4cnc5c(N)ncnc54)[C@H](OP(=O)(O)O)[C@@H]3O)[C@@H](O)[C@H]2O)c1 [NADP^+]?
Kd [3]: 2.8 ± 0.2 µM; Kd [2]: 0.4 ± 0.2 µM
